One data set concerns Influenza A virus. Description: Antiviral activity against Influenza A virus (A/Puerto Rico/8/1934(H1N1)) infected in MDCK cells assessed as inhibition of virus-induced cytopathic effect after 48 hrs by CellTitre-Glo assay. The class given is functional, organism-based. Put shortly: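 MDCK cells infected with PR8 H1N1. IC50 is the compound concentration at which half of the infected cells survive. Only compounds with CC50 above 50 μM in MDCK cells were tested.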
In general terms: Cytopathic effects are the visible damage that an infection or toxin causes in cultured cells.

Data set [1] in a line: Inhibition of influenza A virus H1N1 endonuclease N-terminal domain of PA-subunit expressed in Escherichia coli BL21(DE3) using FAM-AAT CGC AGG CAG CAC TC-TAM as substrate by FRET assay. The procedure, abridged: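 Recombinant PA_N construct from pH1N1 2009 influenza in a FRET read-out of endonuclease cleavage. Compounds were first screened at 200 μM, then run in dose-response to derive IC50.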

The subject of the next data set is MDCK. Description: Cytotoxicity against MDCK cells after 48 hrs by methylene blue dye-based spectroscopy relative to control. The class given is cell-based, Canis lupus familiaris. Conditions: dog. Put shortly:
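MDCK cells. CC50 is the compound concentration that kills half of the cell population.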

Where [2] appears, read: Influenza A virus, A/Puerto Rico/8/1934(H1N1), MDCK, 48 h, read-out: IC50.

Where only a bound is given, the exact number is not on record here.

The term IC50 denotes the midpoint of a concentration-inhibition curve. The term CC50 denotes the concentration that lowers cell viability or growth by half. With `COc1ccc(NC(=O)/C(O)=C/C(=O)c2ccc(C)cc2)cc1`, the IC50 is more than 50 µM in the data set with Influenza A virus (setting [2]) and 0.6 µM in data set [1]. Further, in the data set on MDCK (read-out: CC50), the CC50 is more than 50 µM.
With `Cc1ccccc1/C=N\NC(=O)c1ccc(O)c(O)c1`, the values for the IC50 (in the data set on Influenza A virus (setting [2]); in data set [1]) were more than 50 µM and 1.9 µM, respectively. In the data set with MDCK (read-out: CC50), the CC50 was more than 50 µM.
With `O=C(Cc1ccccc1)c1ccc(O)c(O)c1O`, in data set [1], half-maximal inhibition (IC50) was put at 1.5 µM. Also, in the data set with MDCK (read-out: CC50), the CC50 stood at 18.1 µM.
In the case of `C/C(=N/NC(=O)c1ccc(O)c(O)c1)c1ccc(C)cc1`, the IC50 is more than 50 µM with Influenza A virus (setting [2]) and 2.1 µM in data set [1]. Moreover, the CC50 in the data set with MDCK (read-out: CC50) is more than 50 µM.
In data set [1], `COc1ccccc1N1CCN(/N=C/c2ccc(O)c(O)c2)CC1` yielded an IC50 of 2 µM. In the data set on MDCK (read-out: CC50), the CC50 was 13 µM.
With `O=C(N/N=C\c1ccc(/C=N/NC(=O)c2ccc(O)c(O)c2)cc1)c1ccc(O)c(O)c1`, the IC50 result is “ND(Insoluble)” in the data set on Influenza A virus (mdck) and 23 µM in data set [1]. Further, the CC50 result in the data set with MDCK is “ND(Insoluble)”.
Take `O=C(Cc1ccccc1Cl)c1ccc(O)c(O)c1O`: the IC50 was more than 50 µM with Influenza A virus (setting [2]) and 5 µM in data set [1]. For the same compound, in the data set with MDCK (read-out: CC50), the cytotoxic concentration (CC50) was more than 50 µM.
On to `O=C(N/N=C\c1cccc(Cl)c1Cl)c1ccc(O)c(O)c1`, for which, in data set [1], the IC50 was determined as 0.7 µM. In addition, in the data set with MDCK (read-out: CC50), the CC50 was 6.8 µM.
In the case of `O=C(N/N=C\c1ccccc1Cl)c1cc(O)c(O)c(O)c1`, the IC50 with Influenza A virus (setting [2]) was found to be 18 µM; in data set [1], 14 µM. For the same compound, the CC50 in the data set with MDCK (read-out: CC50) is more than 100 µM.
`O=C(/N=C1/C(=O)Nc2ccc(Br)cc21)/C(O)=C/C(=O)c1ccc(Cl)cc1` came in with an IC50 in data set [1] of 23 µM. Further, the CC50 with MDCK (read-out: CC50) is more than 50 µM.
For `COc1ccc(NC(=O)/C(O)=C/C(=O)c2ccc(Cl)cc2)cc1`, the results for the IC50 (in the data set on Influenza A virus (setting [2]); in data set [1]) were more than 50 µM and 0.74 µM, respectively. Moreover, the cytotoxic concentration (CC50) in the data set with MDCK (read-out: CC50) is more than 100 µM.
`Cc1ccccc1CC(=O)c1ccc(O)c(O)c1O` showed an IC50 in data set [1] of 11 µM. Besides, the CC50 with MDCK (read-out: CC50) is 21 µM.
For the compound `CC(=O)N1CCC2(CC1)CC(=O)c1ccc(O)c(O)c1O2`, the IC50 in the data set with Influenza A virus (setting [2]) was more than 100 µM; in data set [1] it was 46 µM. Also, in the data set with MDCK (read-out: CC50), the CC50 is more than 100 µM.
Regarding `O=C(/C=C(O)/C(O)=C/C(=O)c1ccc(Cl)cc1)c1ccc(Cl)cc1`, the IC50 in the data set on Influenza A virus (setting [2]) is more than 50 µM; in data set [1] it was 11.7 µM. In addition, the CC50 in the data set on MDCK (read-out: CC50) is more than 100 µM.
Consider `O=C1CC2(CCCCC2)Oc2c1ccc(O)c2O`, for which the figures for the IC50 (in the data set on Influenza A virus (setting [2]); in data set [1]) were more than 100 µM and 8 µM, respectively. In the data set on MDCK (read-out: CC50), the CC50 is more than 100 µM.
Turning to `Cc1ccc(C(=O)/C=C(O)/C(O)=C/C(=O)c2ccc(C)cc2)cc1`, the IC50 amounted to 23 µM in the data set with Influenza A virus (setting [2]) and 6 µM in data set [1]. Moreover, the CC50 with MDCK (read-out: CC50) was more than 50 µM.

Source of the values: ChEMBL document CHEMBL3108673, “Computation-guided discovery of influenza endonuclease inhibitors” (ACS Med Chem Lett, 2014).
